Drawing on ChEMBL document CHEMBL1681759, “Synthesis and biological evaluation of benzimidazole-5-carbohydrazide derivatives as antimalarial, cytotoxic and antitubercular agents” (Bioorg Med Chem, 2011), this text covers MIC for 12 molecules.

Values after ≈ are worked out from the molar mass of the structure shown. Some results are limits rather than exact numbers.

This experiment deals with Mycobacterium tuberculosis. Description: Antimycobacterial activity against multidrug-resistant Mycobacterium tuberculosis clinical isolate after 5 days by tetrazolium microplate assay. Format: functional. Particulars: 120 h. A digest of the protocol:
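Tetrazolium microplate assay run in 7H9GC broth. DMSO stocks (4 mg/mL) were diluted to final 0.4–25 µg/mL. Isoniazid (0.125–32 µg/mL) and rifampin (0.063–16 µg/mL) were positive controls; inoculum-only and DMSO controls were included. Plates were incubated 5 days at 37 °C, then an MTT-Tween 80 mix was added and incubation continued 24 h at 37 °C. Run in triplicate. MIC = lowest concentration preventing the yellow-to-purple colour change.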
As to `O=C(O)c1ccc2[nH]c(-c3ccc([N+](=O)[O-])o3)nc2c1`, the MIC (commonly the least concentration at which growth counts as inhibited) was above 25 µg/mL.
`O=CNNC(=O)c1ccc2[nH]c(-c3ccc([N+](=O)[O-])o3)nc2c1` had an MIC above 25 µg/mL.
In turn, `O=C(NNC(=O)c1ccc2[nH]c(-c3ccc([N+](=O)[O-])o3)nc2c1)c1ccccc1` displayed an MIC of 6.25 µg/mL (≈ 16 µM).
The value for `COc1cccc(C(=O)NNC(=O)c2ccc3[nH]c(-c4ccc([N+](=O)[O-])o4)nc3c2)c1` was 25 µg/mL (≈ 59.3 µM).
To `COc1ccc(C(=O)NNC(=O)c2ccc3[nH]c(-c4ccc([N+](=O)[O-])o4)nc3c2)cc1OC` belongs 25 µg/mL (≈ 55.4 µM); to `COc1cc(C(=O)NNC(=O)c2ccc3[nH]c(-c4ccc([N+](=O)[O-])o4)nc3c2)cc(OC)c1OC`, 25 µg/mL (≈ 51.9 µM); to `O=C(NNC(=O)c1ccc2[nH]c(-c3ccc([N+](=O)[O-])o3)nc2c1)c1cccc(Oc2ccccc2)c1`, 25 µg/mL (≈ 51.7 µM).
To `COc1cccc(C(=O)NNC(=O)c2ccc3[nH]c(-c4ccc([N+](=O)[O-])s4)nc3c2)c1` belongs 25 µg/mL (≈ 57.2 µM); to `COc1cc(C(=O)NNC(=O)c2ccc3[nH]c(-c4ccc([N+](=O)[O-])s4)nc3c2)cc(OC)c1OC`, above 25 µg/mL.
In turn, `O=C(NNC(=O)c1cc2ccccc2cc1O)c1ccc2[nH]c(-c3ccc([N+](=O)[O-])s3)nc2c1` returned an MIC above 25 µg/mL.
`NNC(=O)c1ccncc1` [ISONIAZID] displayed an MIC of 4 µg/mL (≈ 29.2 µM).
The value for `CO[C@H]1/C=C/O[C@@]2(C)Oc3c(C)c(O)c4c(O)c(c(/C=N/N5CCN(C)CC5)c(O)c4c3C2=O)NC(=O)/C(C)=C\C=C\[C@H](C)[C@H](O)[C@@H](C)[C@@H](O)[C@@H](C)[C@H](OC(C)=O)[C@@H]1C` [RIFAMPIN] was 2 µg/mL (≈ 2.43 µM).
